Assay [1] has as its system A549. Put plainly: Cytotoxicity against human A549 cells assessed as change in cell morphology at 5 uM after 48 hrs by phase contrast microscopic analysis. Format: functional, cell-based. In a few lines:
(§1)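 A549 cells (RPMI-1640, 10% bovine calf serum, 37 °C, 5% CO2) treated with compound at 5 µM or 0.1% DMSO control for 24 h or 48 h; morphology and cell density inspected by phase contrast microscopy.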

For assay [2], the system named is A549. Put plainly: Cytotoxicity against human A549 cells assessed as decrease in cell density at 5 uM after 24 to 48 hrs by phase contrast microscopic analysis. Format: functional, cell-based. In a few lines: as §1
Assay [3] deals with A549. Nature of the assay: Cytotoxicity against human A549 cells assessed as growth inhibition measured at 48 hrs by SRB assay. Format: functional, cell-based. The following applies: for IC50: A549, 48 h. In a few lines:
(§2)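 Sulforhodamine B assay: A549 cells seeded in 96-well plates, exposed 48 h to 1, 5 or 10 µM or 0.1% DMSO; survival expressed relative to DMSO-treated cells; triplicate assays, mean ± SE (n = 3); IC50 at 48 h derived.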
(Sulforhodamine B stains cellular protein and so reports cell mass.)

In assay [4] the test system is A549. Put plainly: Cytotoxicity against human A549 cells assessed as inhibition of cell viability at 10 uM after 48 hrs by SRB assay relative to control. Format: functional. In a few lines:
as §2

Assay [5] has as its system A549. Put plainly: Induction of autophagy in human A549 cells assessed as increase in acidic vesicles accumulation at 5 uM after 48 hrs by acridine orange staining-based fluorescence microscopic analysis. Format: functional, cell-based. In a few lines:
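A549 cells treated 48 h at 5 µM, then stained with acridine orange (5 µg/ml) for 1 min at room temperature, washed twice with PBS, and acidic vesicles viewed by fluorescence microscopy (200×).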

The subject of assay [6] is A549. Nature of the assay: Induction of autophagy in human A549 cells assessed as upregulation of LC3-2 protein expression at 5 uM after 48 hrs by Western blot analysis. Format: functional, cell-based. In a few lines: (§3)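 Cells treated 48 h at 5 µM, washed with ice-cold PBS, lysed, protein quantified by Bradford; SDS electrophoresis, PVDF transfer, blocking in 5% milk/PBST; probed overnight at 4 °C with rabbit anti-human LC3b and GAPDH antibodies, HRP secondaries, film detection; LC3-II band density normalised to loading control.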
(A western blot detects proteins with antibodies after separation by electrophoresis.)

Assay [7] deals with A549. Put plainly: Cell cycle arrest in human A549 cells assessed as accumulation at G1 phase at 5 uM after 48 hrs by propidium iodide staining-based flow cytometric analysis (reference value: 50.70%). Format: functional. Background: A flow cytometer gives signals particle by particle.
In assay [8] the test system is A549. Nature of the assay: Cell cycle arrest in human A549 cells assessed as accumulation at G2 phase at 5 uM after 48 hrs by propidium iodide staining-based flow cytometric analysis (reference value: 9.63%). Format: functional.
The test system of assay [9] is A549. Put plainly: Cell cycle arrest in human A549 cells assessed as accumulation at S phase at 5 uM after 48 hrs by propidium iodide staining-based flow cytometric analysis (reference value: 39.68%). Format: functional.
In assay [10] the test system is A549. Nature of the assay: Induction of apoptosis in human A549 cells assessed as chromatin condensation at 5 uM measured at 48 hrs by Hoechst 33258 staining-based fluorescence microscopic analysis. Format: functional, cell-based. In a few lines:
(§4)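 After 48 h with 5 µM compound or 0.1% DMSO, A549 cells in 24-well plates stained with 10 µg/ml Hoechst 33258 for 30 min at 37 °C, washed twice with PBS, and nuclei examined by fluorescence microscopy for chromatin condensation and apoptotic bodies.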

In assay [11] the test system is A549. Nature of the assay: Induction of apoptosis in human A549 cells assessed as increase in apoptotic bodies formation at 5 uM measured at 48 hrs by Hoechst 33258 staining-based fluorescence microscopic analysis. Format: functional, cell-based. In a few lines:
as §4

In assay [12] the test system is A549. Put plainly: Induction of necrosis in human A549 cells at 10 uM after 48 hrs by LDH release assay. Format: functional, cell-based. In a few lines:
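LDH level measured in A549 cells after 48 h with 10 µM compound or untreated control, using a commercial kit per manufacturer's instructions; mean ± SE, n = 3.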

Assay [13] concerns A549. Nature of the assay: Induction of autophagy in human A549 cells assessed as effect on LC3-2 protein expression at 5 uM after 48 hrs by Western blot analysis. Format: functional, cell-based. In a few lines:
as §3

The source made the active and inactive calls. No cut-off for these calls is given here.

As a reminder, the IC50 is the concentration that gives 50% inhibition.

Consider `O=C1COc2ccc(C(=O)/C=C/c3ccc4ccccc4c3)cc2N1`, for which the result with A549 [1] was inactive.

Turning to `COc1cc(/C=C/C(=O)c2ccc3c(c2)NC(=O)CO3)cc(OC)c1`, the outcome in the assay with A549 [1], with A549 [10], in the assay with A549 [11] and with A549 [12] was inactive. Besides, the outcome in the assay with A549 [2], in the assay on A549 [5] and with A549 [6] was Active. Besides, in the assay on A549 [3], the “growth inhibition (GI)” value was “Dose-dependent effect”. Moreover, the IC50 in the assay on A549 [3] is 3.29 µM. The Activity in the assay on A549 [4] is 24%; in the assay with A549 [7], 75.46%; with A549 [8], 15.29%; in the assay with A549 [9] it was 9.25%.

Take `O=C1COc2ccc(C(=O)/C=C/c3ccc4c(c3)OCO4)cc2N1`: the result in the assay on A549 [1], in the assay with A549 [5], with A549 [13], in the assay on A549 [10], with A549 [11] and in the assay with A549 [12] was inactive. Further, the result with A549 [2] was Active. Besides, the “growth inhibition (GI)” value in the assay with A549 [3] is “Dose-dependent effect”. Moreover, in the assay on A549 [3], the IC50 came out at 16.3 µM. In addition, the Activity in the assay with A549 [7] was 63.37%; with A549 [8], 10.33%; in the assay with A549 [9], 26.3%.

For `O=C1COc2ccc(C(=O)/C=C/c3ccccc3)cc2N1`, the outcome in the assay on A549 [1], in the assay on A549 [5], with A549 [6], with A549 [10], in the assay with A549 [11] and in the assay with A549 [12] was inactive. In the assay on A549 [2], the result was Active. Besides, the “growth inhibition (GI)” value in the assay on A549 [3] was “Dose-dependent effect”. Moreover, the IC50 with A549 [3] amounted to 5.46 µM. The Activity with A549 [7] came out at 55.27%; with A549 [8], 12.66%; in the assay on A549 [9], 32.08%.

With `O=c1[nH]cc(F)c(=O)[nH]1` [FLUOROURACIL], the IC50 in the assay on A549 [3] was 0.98 µM.

With `COc1ccc(/C=C/C(=O)c2ccc3c(c2)NC(=O)CO3)c(OC)c1`, the outcome in the assay with A549 [1], in the assay on A549 [10], in the assay with A549 [11] and in the assay on A549 [12] was inactive. Further, the result in the assay on A549 [2], with A549 [5] and in the assay with A549 [6] was Active. Besides, the “growth inhibition (GI)” value in the assay on A549 [3] is “Dose-dependent effect”. Also, in the assay on A549 [3], the IC50 stood at 6.49 µM. Also, the Activity in the assay with A549 [7] was found to be 57.92%; with A549 [8], 11.5%; in the assay on A549 [9], 30.59%.

In the case of `O=C1COc2ccc(C(=O)/C=C/c3ccc(OCc4ccccc4)cc3)cc2N1`, the result in the assay with A549 [1] was inactive.

For the molecule `O=C1COc2ccc(C(=O)/C=C/c3ccc(Cl)cc3)cc2N1`, the outcome in the assay with A549 [1] was inactive.

Source of the values: ChEMBL document CHEMBL3232763, “Synthesis of 6-cinnamoyl-2H-benzo[b][1,4]oxazin-3(4H)-ones and their effects on A549 lung cancer cell growth” (Eur J Med Chem, 2014).
